In ChEMBL document CHEMBL4118249, “Discovery and Identification of Small Molecules as Methuosis Inducers with in Vivo Antitumor Activities” (J Med Chem, 2018):
The source made the active and inactive calls. No cut-off for these calls is given here.

Assays:
[1] = system: MDA-MB-231; assay: Induction of methuosis in human MDA-MB-231 cells assessed as increase in vacuole formation at 10 uM after 24 hrs by phase contrast microscopic analysis relative to control; assay type: functional
[2] = system: MDA-MB-231; assay: Induction of methuosis in human MDA-MB-231 cells assessed as increase in vacuole formation at 1 uM after 24 hrs by phase contrast microscopic analysis relative to control; assay type: functional
[3] = system: MDA-MB-231; assay: Antiproliferative activity against human MDA-MB-231 cells at 2 uM after 48 hrs in presence of pan-caspase inhibitor Z-VAD-FMK by MTS assay; assay type: functional, cell-based
Method in brief: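 Cells pretreated 1 h with 100 µM Z-VAD-FMK, then 2 µM compound (0.1 µM staurosporine as comparator) alone or combined for 48 h; MTS viability, means ± SD of triplicates.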

[4] = system: MDA-MB-231; assay: Induction of apoptosis in human MDA-MB-231 cells assessed as caspase-3 activation at 0.5 to 4 uM after 24 hrs; assay type: functional, cell-based
Method in brief: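 After 24 h exposure to DMSO, graded compound concentrations or staurosporine, MDA-MB-231 cells were harvested, lysed and caspase 3 activity measured with a commercial activity kit.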

[5] = system: MDA-MB-231; assay: Induction of mitochondria originated vacuolization in human MDA-MB-231 cells at 2 uM after 12 hrs by Mito-tracker red staining based phase contrast fluorescent microscopic analysis; assay type: functional, cell-based
Method in brief: (§1)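 MDA-MB-231 attached overnight on glass-bottom dishes, treated with DMSO or 2 µM for 12 h, then loaded with ER-tracker or Mito-tracker Red; phase-contrast and confocal fluorescence imaging.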

[6] = system: MDA-MB-231; assay: Induction of methuosis in human MDA-MB-231 cells assessed as late endosomal marker Rab7 on vacuole membranes at 2 uM after 12 hrs by anti-Rab7 staining based immunofluorescent microscopic analysis
[7] = system: MDA-MB-231; assay: Antitumor activity against human MDA-MB-231 cells xenografted in iv dosed Balb/c nude mouse assessed as tumor growth inhibition administered once daily for 13 days measured 6 hrs post last dose; assay type: functional, organism-based
Method in brief: (§2)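 Female BALB/c nude mice (4–6 weeks) injected subcutaneously with 5×10^6 MDA-MB-231 cells; at ~100 mm3 (length×width²×0.5) randomized (n = 6) and dosed iv by tail vein once daily at 5 or 20 mg/kg in 10% Kolliphor HS 15 in saline, or vehicle; tumor volume and weight measured daily; tumors excised 6 h after final dose, H&E stained.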

[8] = system: MDA-MB-231; assay: Induction of mitochondria originated vacuolization in human MDA-MB-231 cells assessed as mitochondrial swelling at 2 uM after 12 hrs by uranyl acetate or lead citrate staining based transmission electron microscopic analysis; assay type: functional, cell-based
Method in brief: (§3)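 MDA-MB-231 given DMSO or 2 µM for 12 h; fixed in 2.5% glutaraldehyde (0.1 M PBS pH 7.4, 4 °C, 3 h), post-fixed 1% OsO4, ethanol-dehydrated, Spurr's resin embedded; 70 nm sections stained with uranyl acetate or lead citrate, viewed by TEM for organelle swelling.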

[9] = system: MDA-MB-231; assay: Antiproliferative activity against human MDA-MB-231 cells at 2 uM after 48 hrs in presence of autophagy inhibitor 3-MA by MTS assay; assay type: functional, cell-based
Method in brief: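 MDA-MB-231 given DMSO, 1 mM 3-MA, 2 µM compound, or the combination for 48 h; viability by MTS, means ± SD of triplicate samples.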

[10] = system: MDA-MB-231; assay: Induction of methuosis in human MDA-MB-231 cells xenografted in Balb/c nude mouse assessed as vacuole formation in tumor at 20 mg/kg, iv administered once daily for 13 days measured 6 hrs post last dose by H and E staining based light microscopic method; assay type: functional, organism-based; method in brief: as §2
[11] = system: MDA-MB-231; assay: Induction of apoptosis in human MDA-MB-231 cells assessed as PARP cleavage at 0.5 to 4 uM after 24 hrs by Western blot analysis; assay type: functional, cell-based
Method in brief: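 MDA-MB-231 treated 24 h with DMSO, graded compound concentrations or staurosporine; lysed, equal protein separated by 10–15% SDS-PAGE, PVDF transfer, probed for PARP and cleaved PARP, ECL detection.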

[12] = system: MDA-MB-231; assay: Induction of methuosis in human MDA-MB-231 cells assessed as macropinocytosis at 2 uM after 12 hrs by lucifer yellow CH staining based phase contrast fluorescent microscopic analysis; assay type: functional, cell-based
Method in brief: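 MDA-MB-231 incubated with 2 µM compound and Lucifer yellow together for 12 h, PBS-washed, imaged by phase contrast and confocal fluorescence.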

[13] = system: MDA-MB-231; assay: Induction of methuosis in human MDA-MB-231 cells assessed as increase in vacuole formation at 2 uM after 24 hrs in presence of necrosis inhibitor necrostatin-1 by optical microscopic analysis; assay type: functional, cell-based
Method in brief: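 Optical microscopy of MDA-MB-231 after 24 h with DMSO, 50 µM necrostatin-1, 2 µM compound, or both.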

[14] = system: MDA-MB-231; assay: Antiproliferative activity against human MDA-MB-231 cells after 48 hrs by crystal violet staining based microscopic method; assay type: functional, cell-based
Method in brief: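 MDA-MB-231 seeded, cultured 12 h, medium refreshed, then exposed to 0.1% DMSO or graded compound concentrations for 48 h; fixed in 4% paraformaldehyde 15 min at room temperature, stained with crystal violet, examined by optical microscopy and quantified.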

[15] = system: MDA-MB-231; assay: Induction of endoplasmic reticulum originated vacuolization in human MDA-MB-231 cells assessed as endoplasmic reticulum swelling at 2 uM after 12 hrs by uranyl acetate or lead citrate staining based transmission electron microscopic analysis; assay type: functional, cell-based; method in brief: as §3
[16] = system: MDA-MB-231; assay: Induction of methuosis in human MDA-MB-231 cells assessed as increase in vacuole formation at 2 uM after 24 hrs in presence of pan-caspase inhibitor Z-VAD-FMK by optical microscopic analysis; assay type: functional, cell-based
Method in brief: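 Optical microscopy of MDA-MB-231 after 24 h with DMSO, 100 µM Z-VAD-FMK, 2 µM compound, or both.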

[17] = system: MDA-MB-231; assay: Induction of endoplasmic reticulum originated vacuolization in human MDA-MB-231 cells at 2 uM after 12 hrs by ER-tracker staining based phase contrast fluorescent microscopic analysis; assay type: functional, cell-based; method in brief: as §1
[18] = system: MDA-MB-231; assay: Induction of methuosis in human MDA-MB-231 cells assessed as increase in vacuole formation at 2 uM after 12 to 24 hrs by optical microscopic analysis; assay type: functional, cell-based
Method in brief: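 MDA-MB-231 treated with 2 µM and inspected by optical microscopy at successive times (12, 24, 48 h) for vesicle accumulation and vacuole fusion.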

[19] = system: MDA-MB-231; assay: Induction of methuosis in human MDA-MB-231 cells assessed as macropinocytosis at 2 uM after 12 hrs by lyso-tracker red staining based phase contrast fluorescent microscopic analysis; assay type: functional, cell-based
Method in brief: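 MDA-MB-231 treated 2 µM for 12 h, then loaded with Lyso-tracker Red; phase-contrast and confocal fluorescence imaging.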

[20] = system: MDA-MB-231; assay: Antiproliferative activity against human MDA-MB-231 cells at 2 uM after 48 hrs in presence of necrosis inhibitor necrostatin-1 by MTS assay; assay type: functional, cell-based
Method in brief: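 MDA-MB-231 given DMSO, 50 µM necrostatin-1, 2 µM compound, or combinations for 48 h; viability by MTS, means ± SD of triplicate samples.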

[21] = system: MDA-MB-231; assay: Induction of methuosis in human MDA-MB-231 cells assessed as increase in vacuole formation at 2 uM after 24 hrs in presence of autophagy inhibitor 3-MA by optical microscopic analysis; assay type: functional, cell-based
Method in brief: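 Optical microscopy of MDA-MB-231 after 24 h with DMSO, 1 mM 3-MA, 2 µM compound, or both.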

SMILES: Cc1ccc(NC(=O)c2cccc(C(F)(F)F)c2)cc1Nc1cc(-c2ccsc2)nc2[nH]ccc12
- Activity [1]: 0.21%
- Activity [2]: 0%

SMILES: Cc1ccc(NC(=O)c2cccc(C(F)(F)F)c2)cc1Nc1cc(-c2cccc(N)c2)nc2[nH]ccc12
- Activity [1]: 1.63%
- Activity [2]: 0.27%

SMILES: Cc1ccc(C(=O)Nc2cccc(C(F)(F)F)c2)cc1Nc1cc(-c2cccnc2)nc2[nH]ccc12
- Activity [1]: 99.42%
- Activity [2]: 70.29%

SMILES: Cc1ccc(NC(=O)c2cccc(C(F)(F)F)c2)cc1Nc1cc(-c2ccoc2)nc2[nH]ccc12
- Activity [1]: 0%
- Activity [2]: 0.24%

SMILES: Cc1ccc(C(=O)Nc2cc(C(F)(F)F)cc(C(F)(F)F)c2)cc1Nc1cc(-c2cccnc2)nc2[nH]ccc12
- Activity [1]: 0%
- Activity [2]: 0%

SMILES: Cc1cccc(NC(=O)c2ccc(C)c(Nc3cc(-c4cccnc4)nc4[nH]ccc34)c2)c1
- Activity [1]: 97.68%
- Activity [2]: 11.24%

SMILES: Cc1ccc(C(=O)Nc2cccc(Cl)c2)cc1Nc1cc(-c2cccnc2)nc2[nH]ccc12
- Activity [1]: 96.75%
- Activity [2]: 19.49%

SMILES: O=C(Nc1cccc(C(F)(F)F)c1)c1cccc(Nc2cc(-c3cccnc3)nc3[nH]ccc23)c1
- Activity [1]: 80.23%
- Activity [2]: 3.78%

SMILES: Cc1ccc(NC(=O)c2cccc(C(F)(F)F)c2)cc1Nc1cc(-c2cccnc2)nc2c1ccn2C
- Activity [1]: 96.27%
- Activity [2]: 16.08%

SMILES: Cc1ccc(NC(=O)c2cccc(C(F)(F)F)c2)cc1Nc1cc(-c2ccncc2)nc2[nH]ccc12
- Activity [1]: 96.34%
- Activity [2]: 1.46%

SMILES: COc1cccc(NC(=O)c2ccc(C)c(Nc3cc(-c4cccnc4)nc4[nH]ccc34)c2)c1
- Activity [1]: 100%
- Activity [2]: 76.86%

SMILES: Cc1ccc(NC(=S)Nc2cccc(C(F)(F)F)c2)cc1Nc1cc(-c2cccnc2)nc2[nH]ccc12
- Activity [1]: 87.3%
- Activity [2]: 1.26%

SMILES: Cc1ccc(C(=O)Nc2cccc(C(F)(F)F)c2)cc1Nc1cc(-c2ccncc2)nc2[nH]ccc12
- Activity [1]: 1.94%
- Activity [2]: 0%

SMILES: Cc1ccc(C(=O)Nc2cccc(OC(F)(F)F)c2)cc1Nc1cc(-c2cccnc2)nc2[nH]ccc12
- Activity [1]: 99.66%
- Activity [2]: 38.57%

SMILES: Cc1ccc(C(=O)Nc2cccc(C(F)(F)F)c2)cc1Nc1cc(-c2cccnc2)nc2c1ccn2C
- Activity [1]: 70.96%
- Activity [2]: 3.63%

SMILES: Cc1ccc(C(=O)Nc2cc(CN3CCN(C)CC3)cc(C(F)(F)F)c2)cc1Nc1cc(-c2cccnc2)nc2[nH]ccc12
- Activity [1]: 0%
- Activity [2]: 0.62%

SMILES: O=C(Nc1cccc(Nc2cc(-c3cccnc3)nc3[nH]ccc23)c1)c1cccc(C(F)(F)F)c1
- Activity [1]: 98.98%
- Activity [2]: 96.61%

SMILES: Cc1ccc(C(=O)N2CCOCC2)cc1Nc1cc(-c2cccnc2)nc2[nH]ccc12
- Activity [1]: 0%
- Activity [2]: 0%

SMILES: Cc1cc(NC(=O)c2ccc(C)c(Nc3cc(-c4cccnc4)nc4[nH]ccc34)c2)n(C)n1
- Activity [1]: 95.24%
- Activity [2]: 2.48%

SMILES: Cc1ccc(NC(=O)c2cccc(C(F)(F)F)c2)cc1Nc1cc(-c2ccccc2)nc2[nH]ccc12
- Activity [1]: 0%
- Activity [2]: 0%

SMILES: Cc1ccc(NC(=O)c2cccc(C(F)(F)F)c2)cc1Nc1cc(-c2cccnc2)nc2[nH]ccc12
- Activity [3]: Active
- Activity [4]: inactive
- Activity [5]: inactive
- Activity [6]: Active
- TGI [7]: Dose-dependent effect
- Activity [8]: inactive
- Activity [9]: Active
- Activity [10]: Active
- Activity [11]: inactive
- Activity [12]: Active
- Activity [13]: Active
- Activity [14]: Dose-dependent effect
- Activity [15]: inactive
- Activity [16]: Active
- Activity [17]: inactive
- Activity [18]: Active
- Activity [19]: Active
- Activity [20]: Active
- Activity [21]: Active

SMILES: Cc1ccc(NC(=O)c2cccc(C(F)(F)F)c2)cc1Nc1cc(-c2cccc(Cl)c2)nc2[nH]ccc12
- Activity [1]: 0.33%
- Activity [2]: 0.03%
